Active and inactive are the calls of the source. The rule behind the calls is not given here.
Assays:
[1] = Inhibition of RTK/PI3K/AKT/mTOR signaling in human U87 cells assessed as down regulation of NFIL3 gene expression at cytotoxic IC50 measured after 48 hrs relative to control; assay type: cell-based; settings: U-87MG ATCC
Outline: (§1)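 Cells were exposed for 48hrs at 37°C in humidified 5% CO₂ to the compound at its previously determined IC₅₀, with Cisplatin at its IC₅₀ and an untreated negative control alongside. Each condition was run in triplicate. RNA was isolated from all samples by the same protocol. Genes were called differentially expressed by DESeq2 at q-value < 0.05 and fold change > 1.5.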

U-87 MG [2] = test: Induction of apoptosis in human U87 cells assessed as apoptotic cells at cytotoxic IC50 measured after 48 hrs by Annexin V-FITC/propidium iodide staining based flow cytometry (reference value: 22.4%); assay type: functional, U-87MG ATCC
U-87 MG [3] = test: Cell cycle arrest in human U87 cells assessed as change in CDC6 gene expression at cytotoxic IC50 measured after 48 hrs […] relative to control; assay type: functional, U-87MG ATCC
Outline: (§2)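 U87 expression profiling. Cells incubated 48hrs at 37°C, 5% CO₂ with the IC₅₀ concentration, alongside a cisplatin and an untreated control, in triplicate. RNA was isolated by one common protocol and profiled. DEGs were called with DESeq2 (q < 0.05, fold change > 1.5) and expressed as fold change versus untreated.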

[4] = Inhibition of RTK/PI3K/AKT/mTOR signaling in human U87 cells assessed as down regulation of RFC4 gene expression at cytotoxic IC50 measured after 48 hrs relative to control; assay type: cell-based; settings: U-87MG ATCC; outline: as §1
[5] = Inhibition of RTK/PI3K/AKT/mTOR signaling in human U87 cells assessed as down regulation of ZYG11B gene expression at cytotoxic IC50 measured after 48 hrs relative to control; assay type: cell-based; settings: U-87MG ATCC; outline: as §1
U-87 MG [6] = test: Induction of DNA damage in human U87 cells assessed as change in BAX gene expression at cytotoxic IC50 measured after 48 hrs […] relative to control; assay type: functional, U-87MG ATCC; outline: as §2
U-87 MG [7] = test: Cytotoxicity against human U87 cells assessed as reduction in cell proliferation by phase contrast microscopic analysis; assay type: functional, cell-based; settings: U-87MG ATCC
[8] = Inhibition of RTK/PI3K/AKT/mTOR signaling in human U87 cells assessed as up regulation of platelet derived growth factor C gene expression at cytotoxic IC50 measured after 48 hrs relative to control; assay type: cell-based
[9] = Inhibition of RTK/PI3K/AKT/mTOR signaling in human U87 cells assessed as up regulation of solute carrier family 11 member 2 gene expression at cytotoxic IC50 measured after 48 hrs relative to control; assay type: cell-based; settings: U-87MG ATCC
U-87 MG [10] = test: Induction of apoptosis in human U87 cells assessed as change in TUBA4A gene expression at cytotoxic IC50 measured after 48 hrs by […] relative to control; assay type: functional, U-87MG ATCC
Outline: (§3)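 U87 cells grown in MEM with 10% FBS at 37°C, 5% CO2. Cells exposed to IC50 of test compound for 48 hrs, alongside untreated and cisplatin controls, each condition in triplicate. RNA isolated and profiled; differential expression called with DESeq2 (q-value < 0.05, fold change > 1.5), fold change versus untreated.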

[11] = Inhibition of RTK/PI3K/AKT/mTOR signaling in human U87 cells assessed as up regulation of ankyrin repeat domain 10 gene expression at cytotoxic IC50 measured after 48 hrs relative to control; assay type: cell-based; settings: U-87MG ATCC
[12] = Inhibition of RTK/PI3K/AKT/mTOR signaling in human U87 cells assessed as up regulation of RHOA gene expression at cytotoxic IC50 measured after 48 hrs relative to control; assay type: cell-based; settings: U-87MG ATCC; outline: as §1
U-87 MG [13] = test: Induction of apoptosis in human U87 cells assessed as change in CAPN2 gene expression at cytotoxic IC50 measured after 48 hrs […] relative to control; assay type: functional, U-87MG ATCC; outline: as §3
[14] = Inhibition of RTK/PI3K/AKT/mTOR signaling in human U87 cells assessed as up regulation of SLC45A3 gene expression at cytotoxic IC50 measured after 48 hrs relative to control; assay type: cell-based; settings: U-87MG ATCC
[15] = Inhibition of RTK/PI3K/AKT/mTOR signaling in human U87 cells assessed as up regulation of ETS variant 1 gene expression at cytotoxic IC50 measured after 48 hrs relative to control; assay type: cell-based; settings: U-87MG ATCC; outline: as §1
U-87 MG [16] = test: Induction of DNA damage in human U87 cells assessed as change in CDKN1A gene expression at cytotoxic IC50 measured after 48 hrs […] relative to control; assay type: functional, U-87MG ATCC; outline: as §2
U-87 MG [17] = test: Induction of apoptosis in human U87 cells assessed as change in CTSV gene expression at cytotoxic IC50 measured after 48 hrs […] relative to control; assay type: functional, U-87MG ATCC; outline: as §3
LN-229 = test: Induction of apoptosis in human LN229 cells assessed as decrease in caspase-3/7 activation at cytotoxic IC50 measured after 5 hrs by caspase-glo 3/7 luminescence assay relative to control; assay type: functional; design: scale not given: the % may be the effect or the level left
Outline: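 Cells grown overnight in 96-well format, then given IC50 for 5 hrs at 37°C, 5% CO2, with negative, positive and blank (medium+DMSO+dye) wells. Equilibrated 30 min at room temperature, Caspase-Glo 3/7 reagent added 1:1 in the dark, luminescence read at 1 hr. Fold change = (test−blank)/(control−blank). Triplicate measurements, at least two independent experiments.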

[18] = Inhibition of RTK/PI3K/AKT/mTOR signaling in human U87 cells assessed as up regulation of T-cell lymphoma invasion and metastasis 1 gene expression at cytotoxic IC50 measured after 48 hrs relative to control; assay type: cell-based
[19] = Inhibition of RTK/PI3K/AKT/mTOR signaling in human U87 cells assessed as up regulation of USH1 protein network component harmonin gene expression at cytotoxic IC50 measured after 48 hrs relative to control; assay type: cell-based; settings: U-87MG ATCC
[20] = Inhibition of RTK/PI3K/AKT/mTOR signaling in human U87 cells assessed as down regulation of SORT1 gene expression at cytotoxic IC50 measured after 48 hrs relative to control; assay type: cell-based; settings: U-87MG ATCC; outline: as §1
U-87 MG [21] = test: Induction of DNA damage in human U87 cells assessed as change in PIDD1 gene expression at cytotoxic IC50 measured after 48 hrs […] relative to control; assay type: functional, U-87MG ATCC; outline: as §2
[22] = Inhibition of RTK/PI3K/AKT/mTOR signaling in human U87 cells assessed as up regulation of KLF7 gene expression at cytotoxic IC50 measured after 48 hrs relative to control; assay type: cell-based; settings: U-87MG ATCC; outline: as §1
[23] = Inhibition of RTK/PI3K/AKT/mTOR signaling in human U87 cells assessed as up regulation of INHBE gene expression at cytotoxic IC50 measured after 48 hrs relative to control; assay type: cell-based; settings: U-87MG ATCC; outline: as §1
U-87 MG [24] = test: Cell cycle arrest in human U87 cells assessed as change in CDKN1A gene expression at cytotoxic IC50 measured after 48 hrs […] relative to control; assay type: functional, U-87MG ATCC; outline: as §2
[25] = Inhibition of RTK/PI3K/AKT/mTOR signaling in human U87 cells assessed as up regulation of NCOR2 gene expression at cytotoxic IC50 measured after 48 hrs relative to control; assay type: cell-based; settings: U-87MG ATCC; outline: as §1
[26] = Inhibition of RTK/PI3K/AKT/mTOR signaling in human U87 cells assessed as down regulation of GPATCH11 gene expression at cytotoxic IC50 measured after 48 hrs relative to control; assay type: cell-based; settings: U-87MG ATCC; outline: as §3
[27] = Inhibition of RTK/PI3K/AKT/mTOR signaling in human U87 cells assessed as down regulation of ERCC3 gene expression at cytotoxic IC50 measured after 48 hrs relative to control; assay type: cell-based; settings: U-87MG ATCC; outline: as §3

Q: With `CC(=O)C(=NNc1ccccc1C#N)C(C)=O` as the compound, how does the log2FC [1] read?
A: -0.44

Q: What about the Activity (U-87 MG [2]) of the same compound?
A: 68.7%

Q: And the “fold change (FC)” value (U-87 MG [3])?
A: 1.009

Q: What about the log2FC [4] of the same compound?
A: -1

Q: And the log2FC [5]?
A: -0.823

Q: What about the “fold change (FC)” value (U-87 MG [6]) of the same compound?
A: 2.512

Q: And the Activity (U-87 MG [7])?
A: Active

Q: And the log2FC [8]?
A: 0.883

Q: What about the log2FC [9] of the same compound?
A: 1.18

Q: What about the log2FC (U-87 MG [10]) of the same compound?
A: 1.583

Q: What about the log2FC [11] of the same compound?
A: 1.12

Q: What about the log2FC [12] of the same compound?
A: 0.32

Q: And the log2FC (U-87 MG [13])?
A: -1.189

Q: And the log2FC [14]?
A: 1.61

Q: What about the log2FC [15] of the same compound?
A: 1.09

Q: What about the “fold change (FC)” value (U-87 MG [16]) of the same compound?
A: 1.296

Q: And the log2FC (U-87 MG [17])?
A: 1.986

Q: What about the Activity (LN-229) of the same compound?
A: 36.1%

Q: What about the log2FC [18] of the same compound?
A: 0.812

Q: And the log2FC [19]?
A: 1.03

Q: What about the log2FC [20] of the same compound?
A: -0.801

Q: And the “fold change (FC)” value (U-87 MG [21])?
A: 2.467

Q: And the log2FC [22]?
A: 1.91

Q: What about the log2FC [23] of the same compound?
A: 2.96

Q: What about the “fold change (FC)” value (U-87 MG [24]) of the same compound?
A: 1.296

Q: And the log2FC [25]?
A: 0.558

Q: And the log2FC [26]?
A: -1.69

Q: And the log2FC [27]?
A: -0.491

Source: ChEMBL document CHEMBL4316593 (Eur J Med Chem, 2019)
